Experiment [1] has as its system L1210. Description: Cytotoxicity against mouse L1210 cells. In kind it is functional, cell-based.
Experiment [2] concerns HeLa. Description: Cytotoxicity against human HeLa cells. In kind it is functional, cell-based.
Experiment [3] has as its system A549. Description: Cytotoxicity against human A549 cells. In kind it is functional, cell-based.
The test system of experiment [4] is KB. Description: Cytotoxicity against human KB cells. The experiment is classed as functional, cell-based.
In experiment [5] the test system is CCRF S-180. Description: Antitumor activity against mouse S180 cells xenografted ICR/kwl mouse assessed as increase in mouse life span at 5 mg/kg, ip relative to control. In kind it is functional. In a few lines: (§1)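 Female ICR/kwl mice (7 weeks, 19-21 g), six per group, inoculated ip with 0.1 mL sarcoma-180 suspension (1×10^7 cells/mL in saline). Compound dissolved in a little dimethylacetamide, suspended in 10% Tween 80-saline (1 mg/mL), given ip on days 1, 5 and 9 after inoculation. Survival followed; ILS (%) = (A/B − 1)×100 from weighed median survival days, treated versus untreated controls.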

The subject of experiment [6] is CCRF S-180. Description: Antitumor activity against mouse S180 cells xenografted ICR/kwl mouse assessed as increase in mouse life span at 10 mg/kg, ip relative to control. The experiment is classed as functional. In short, it runs like this:
as §1

Each structure is given as a SMILES string. ≈ marks a conversion by molar mass, not a printed value. Calls of active or inactive are those of the source. The calls are words filed in the database; no cut-off is given here. A value given as a limit tells only on which side of the number the result lay.

One may read the IC50 as the concentration at which inhibition is half-maximal. In the case of `CO[C@@]12[C@H](COC(N)=O)C3=C(C(=O)C(C)=C(N)C3=O)N1C[C@@H]1N[C@@H]12` [MITOMYCIN], the 50% inhibitory concentration (IC50) in experiment [1] is 0.02 µg/mL (≈ 0.0598 µM); in experiment [2], 0.015 µg/mL (≈ 0.0449 µM); in experiment [3], 0.02 µg/mL (≈ 0.0598 µM); in experiment [4], 0.015 µg/mL (≈ 0.0449 µM).
As for `CC(=O)O[C@@H]1C[C@@H]2[C@@]3(C)CCCC(C)(C)[C@@H]3CC[C@@]2(C)[C@@H]2CC=C3C(=O)O[C@@H](O)[C@@H]3[C@@]12C`, the IC50 in experiment [1] is 13.2 µg/mL (≈ 29.7 µM); in experiment [2], 26 µg/mL (≈ 58.5 µM); in experiment [3] it was 23.7 µg/mL (≈ 53.3 µM); in experiment [4] it was 18.5 µg/mL (≈ 41.6 µM).
`O=c1[nH]cc(F)c(=O)[nH]1` [FLUOROURACIL]: in experiment [5] (route intraperitoneal), the Activity amounted to 32.9%. Also, the result in experiment [6] was Active.
Regarding `CC1(C)CCC[C@]2(C)[C@H]3C[C@@H](O)[C@]4(C)[C@@H]5C(=CC[C@H]4[C@]3(C)CC[C@@H]12)C(=O)O[C@H]5O`, the IC50 in experiment [1] was found to be 2.3 µg/mL (≈ 5.71 µM); in experiment [2], 15 µg/mL (≈ 37.3 µM); in experiment [3], 14.8 µg/mL (≈ 36.8 µM); in experiment [4], 14.3 µg/mL (≈ 35.5 µM). The outcome in experiment [5] was inactive.
As to `CC1(C)CCC[C@]2(C)[C@H]3C[C@@H](O)[C@]4(C)[C@H]5COC(=O)C5=CC[C@H]4[C@]3(C)CC[C@@H]12`, the IC50 in experiment [1] was 1.6 µg/mL (≈ 4.14 µM); in experiment [2] it was 16.5 µg/mL (≈ 42.7 µM); in experiment [3] it was 16.5 µg/mL (≈ 42.7 µM); in experiment [4], 17.1 µg/mL (≈ 44.2 µM). Further, the Activity in experiment [5] (route intraperitoneal) is 50.3%.
Regarding `CC1(C)CCC[C@]2(C)[C@H]3C[C@@H](O)[C@]4(C)c5cocc5CC[C@H]4[C@]3(C)CC[C@@H]12`, the IC50 in experiment [1] was greater than 50 µg/mL; in experiment [2], 19.5 µg/mL (≈ 52.6 µM); in experiment [3] it was greater than 50 µg/mL; in experiment [4], greater than 50 µg/mL.
Turning to `CC(=O)O[C@@H]1C[C@@H]2[C@@]3(C)CCCC(C)(C)[C@@H]3CC[C@@]2(C)[C@@H]2CC=C3CO[C@@H](O)[C@@H]3[C@@]12C`, the IC50 in experiment [1] is 2.1 µg/mL (≈ 4.88 µM); in experiment [2] it was 22.5 µg/mL (≈ 52.2 µM); in experiment [3], 29.4 µg/mL (≈ 68.3 µM); in experiment [4], 16.2 µg/mL (≈ 37.6 µM). In addition, in experiment [6] (route intraperitoneal), the Activity turned out to be 28%.
For `CO[C@@H]1C[C@H]2[C@]3(C)CC[C@H]4C(C)(C)CCC[C@]4(C)[C@H]3C[C@@H](OC(C)=O)[C@]2(C)C2=C1C(=O)O[C@H]2O`, the 50% inhibitory concentration (IC50) was 2.2 µg/mL (≈ 4.64 µM) in experiment [1], 5.3 µg/mL (≈ 11.2 µM) in experiment [2], 5.3 µg/mL (≈ 11.2 µM) in experiment [3] and 15.6 µg/mL (≈ 32.9 µM) in experiment [4].
